The source of these data is ChEMBL document CHEMBL1122501, “Potential antiatherosclerotic agents. 2. (Aralkylamino)- and (alkylamino) benzoic acid analogues of cetaben” (1983).

Assay [1] deals with T1, Sterol O-acyltransferase 1 (Rattus norvegicus) (UniProt O70536).
T1 sequence (whole entry): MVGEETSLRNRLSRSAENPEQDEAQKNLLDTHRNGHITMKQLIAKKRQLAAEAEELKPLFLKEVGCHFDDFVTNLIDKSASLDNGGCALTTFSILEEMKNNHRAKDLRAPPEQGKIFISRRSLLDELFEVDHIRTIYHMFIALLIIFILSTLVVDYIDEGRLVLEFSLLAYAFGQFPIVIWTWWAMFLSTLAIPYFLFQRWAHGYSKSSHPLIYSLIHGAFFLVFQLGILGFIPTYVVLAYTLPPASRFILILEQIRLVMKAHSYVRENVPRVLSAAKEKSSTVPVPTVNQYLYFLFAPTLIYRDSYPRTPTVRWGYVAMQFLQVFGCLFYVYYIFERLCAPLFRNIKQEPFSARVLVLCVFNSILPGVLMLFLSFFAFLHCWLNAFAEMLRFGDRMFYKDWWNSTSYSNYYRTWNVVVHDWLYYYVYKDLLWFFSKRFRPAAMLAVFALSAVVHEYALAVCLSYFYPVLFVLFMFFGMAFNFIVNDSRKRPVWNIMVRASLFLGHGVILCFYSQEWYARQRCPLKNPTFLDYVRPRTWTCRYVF
Kind of assay: In vitro inhibitory activity against acyl coenzyme A:cholesterol acyltransferase (ACAT). The arrangement: concentration or dose not given beside the values. Particulars: concentration not given here. The essentials:
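ACAT enzyme from rat adrenal homogenate in 0.2 M KH2PO4 buffer pH 7.4, 1000g 15 min 5 °C supernatant (microsomal fraction). Supernatant + BSA (50 mg/mL) + compound at final 5.2 μg/mL + buffer preincubated 10 min 37 °C; [14C]oleoyl-CoA (0.4 μCi) added, 30 min 37 °C. Lipids extracted, TLC; cholesteryl ester zone counted. Mean % inhibition vs no-compound control; Student's t test.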

For assay [2], the system named is Rattus norvegicus. In words: In vivo Triglyceride lowering activity at dose as 0.017 % of the diet. The assay is classed as functional. The essentials: (§1)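 Male CFE or CD-1 Sprague-Dawley rats, 140-150 g; 8 per control group, 4 per test group. Compound mixed into ground chow (w/w) via MeOH-CHCl3 (1:3) solution, solvent evaporated; controls got solvent-treated chow. Fed ad libitum 5 days, food intake monitored, killed fed and bled. Serum sterols and triglycerides by adapted autoanalyzer methods; mean percent of control, Student's t test.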

Assay [3] concerns Rattus norvegicus. In words: In vivo Sterol lowering activity at dose as 0.05 % of the diet. The assay is classed as functional. In a few lines: as §1
Assay [4] concerns Rattus norvegicus. In words: In vivo sterol lowering activity dosed at 0.10 % of the diet. The assay is classed as functional. The essentials:
as §1

In assay [5] the test system is Rattus norvegicus. Kind of assay: In vivo triglyceride lowering activity dosed at 0.05 % of the diet. The assay is classed as functional. The essentials: as §1
Assay [6] relates to Rattus norvegicus. Kind of assay: In vivo triglyceride lowering activity dosed at 0.10 % of the diet. The assay is classed as functional. The essentials: as §1
Assay [7] relates to Rattus norvegicus. In words: In vivo Sterol lowering activity at dose as 0.017 % of the diet. The assay is classed as functional. In a few lines:
as §1

Assay [8] relates to Rattus norvegicus. In words: In vivo Sterol lowering activity at dose as 0.025 % of the diet. The assay is classed as functional. The essentials:
as §1

Assay [9] concerns Rattus norvegicus. In words: In vivo Sterol lowering activity at dose as 0.10 % of the diet. The format is functional. The essentials: as §1
Assay [10] concerns Rattus norvegicus. In words: In vivo Triglyceride lowering activity at dose as 0.05 % of the diet. The assay is classed as functional. The essentials: as §1
The subject of assay [11] is Rattus norvegicus. In words: In vivo Triglyceride lowering activity at dose as 0.025 % of the diet. The format is functional. The essentials: as §1
Assay [12] concerns Rattus norvegicus. Kind of assay: In vivo Triglyceride lowering activity at dose as 0.025% of the diet. The assay is classed as functional. In a few lines: as §1
Assay [13] deals with Rattus norvegicus. In words: In vivo triglyceride lowering activity, dosed at 0.10 % of the diet. The assay is classed as functional. The essentials: as §1
The test system of assay [14] is Rattus norvegicus. In words: In vivo Triglyceride lowering activity at dose as 0.025% of the diet. The format is functional. In a few lines:
as §1

The test system of assay [15] is Rattus norvegicus. Kind of assay: In vivo Sterol lowering activity at dose as 0.025 % of the diet. The assay is classed as functional. The essentials: as §1
Assay [16] relates to Rattus norvegicus. Kind of assay: In vivo triglyceride lowering activity, dosed at 0.03 % of the diet. The format is functional. In a few lines: as §1
The subject of assay [17] is Rattus norvegicus. In words: In vivo Sterol lowering activity at dose as 0.03 % of the diet. The assay is classed as functional. In a few lines: as §1
The subject of assay [18] is Rattus norvegicus. Kind of assay: In vivo triglyceride lowering activity, dosed at 0.01 % of the diet. The assay is classed as functional. The essentials:
as §1

Assay [19] concerns Rattus norvegicus. Kind of assay: In vivo Sterol lowering activity at dose as 0.01 % of the diet.. The format is functional. In a few lines:
as §1

For assay [20], the system named is Rattus norvegicus. In words: In vivo Sterol lowering activity at dose as 0.05 % of the diet. The assay is classed as functional. In a few lines: as §1
Assay [21] concerns Rattus norvegicus. In words: In vivo Triglyceride lowering activity at dose as 0.017 % of the diet. The assay is classed as functional. The essentials:
as §1

Compound `CCCCCCCCCCCCCOc1ccc(CNc2ccc(C(=O)O)cc2)cc1` returned an inhibition in assay [1] of under 36%. Besides, in the assay on Rattus norvegicus [2], the “Serum triglycerides, % of control” value is given as under 62%. For the same compound, the values for the Diet in the assay on Rattus norvegicus [3], with Rattus norvegicus [5] and with Rattus norvegicus [7] were 100%, under 65% and 100%, respectively. In the assay on Rattus norvegicus [4], the “serum sterol, percent of control” value was 81%. In addition, the “serum triglycerides, percent of control” value in the assay on Rattus norvegicus [6] was under 56%.

As for `CCCCCCCOc1ccc(CNc2ccc(C(=O)OCC)cc2)cc1`, the “Serum triglycerides, % of control” value in the assay on Rattus norvegicus [2] was 88%. Also, the Diet in the assay with Rattus norvegicus [3] is reported as under 86%; in the assay on Rattus norvegicus [5], under 76%; with Rattus norvegicus [7], 100%. Also, the “serum sterol, percent of control” value in the assay on Rattus norvegicus [4] worked out at 90%. Besides, the “serum triglycerides, percent of control” value in the assay on Rattus norvegicus [6] is under 80%.

On to `CCOC(=O)c1ccc(NCc2ccc(-c3ccccc3)cc2)cc1`, for which, in [1], the inhibition was 19%. Also, the Diet was 102% with Rattus norvegicus [8], 94% in the assay with Rattus norvegicus [3], 76% in the assay on Rattus norvegicus [10] and 74% in the assay on Rattus norvegicus [11]. Besides, the “serum sterol, percent of control” value with Rattus norvegicus [9] stood at 94%. In addition, the “serum triglycerides, percent of control” value in the assay on Rattus norvegicus [6] came out at 52%.

On to `O=C(O)c1ccc(NCCCCCc2ccccc2)cc1`, for which the inhibition in assay [1] was 26%. Besides, the Diet is listed as 96% with Rattus norvegicus [12]; 95% in the assay on Rattus norvegicus [8]; 84% with Rattus norvegicus [3]; 78% with Rattus norvegicus [10]; 89% in the assay on Rattus norvegicus [13]. In the assay on Rattus norvegicus [9], the “serum sterol, percent of control” value turned out to be 108%.

`CCCCCCCOc1ccc(CNc2ccc(C(=O)O)cc2)cc1` registered an inhibition in [1] of under 24%. Besides, the “Serum triglycerides, % of control” value with Rattus norvegicus [2] is 95%. Further, the Diet in the assay with Rattus norvegicus [3] is listed as under 84%; in the assay with Rattus norvegicus [5], under 70%; in the assay on Rattus norvegicus [7], 100%. In addition, in the assay on Rattus norvegicus [4], the “serum sterol, percent of control” value is under 84%. Moreover, the “serum triglycerides, percent of control” value in the assay with Rattus norvegicus [6] is under 72%.

Compound `CCOC(=O)c1ccc(NCCCCCc2ccccc2)cc1` displayed an inhibition in [1] of 69%. For the same compound, the Diet with Rattus norvegicus [12] turned out to be 84%; with Rattus norvegicus [8], 92%; in the assay with Rattus norvegicus [3], 85%; in the assay on Rattus norvegicus [5], 66%. In addition, in the assay on Rattus norvegicus [9], the “serum sterol, percent of control” value is reported as 90%. Further, the “serum triglycerides, percent of control” value with Rattus norvegicus [6] was 62%.

On to `O=C(O)c1ccc(NCCCCCCCCCc2ccccc2)cc1`, for which, in [1], the inhibition is under 28%. For the same compound, the Diet in the assay on Rattus norvegicus [14] is under 50%; with Rattus norvegicus [15], 96%; with Rattus norvegicus [3], 96%; in the assay on Rattus norvegicus [5], under 58%. In addition, in the assay on Rattus norvegicus [4], the “serum sterol, percent of control” value was 92%. Further, the “serum triglycerides, percent of control” value in the assay on Rattus norvegicus [6] is given as under 68%.

For `CCOC(=O)c1ccc(NCCCc2ccc(N)cc2)cc1`, in assay [1], the inhibition came to 28%. Also, the “serum triglycerides, percent of control” value in the assay on Rattus norvegicus [16] came to 70%; in the assay on Rattus norvegicus [6], 79%. The “serum sterol level, percent of control” value in the assay with Rattus norvegicus [17] was determined as 97%. In the assay with Rattus norvegicus [9], the “serum sterol, percent of control” value turned out to be 100%. The Diet was determined as 113% in the assay on Rattus norvegicus [18] and 93% with Rattus norvegicus [19].

In the case of `CCOC(=O)c1ccc(NCCCCCCc2ccccc2)cc1`, the inhibition in assay [1] turned out to be 41%. For the same compound, the Diet in the assay on Rattus norvegicus [12] turned out to be 59%; with Rattus norvegicus [15], 89%; in the assay on Rattus norvegicus [3] it was 84%; in the assay on Rattus norvegicus [5], 45%. Moreover, in the assay with Rattus norvegicus [4], the “serum sterol, percent of control” value is on record as 82%. The “serum triglycerides, percent of control” value with Rattus norvegicus [6] turned out to be 43%.

`CCCCCCCCCCc1ccc(CNc2ccc(C(=O)O)cc2)cc1`: the inhibition in [1] is under 51%. Besides, the “Serum triglycerides, % of control” value in the assay on Rattus norvegicus [2] is listed as 100%. In addition, the Diet in the assay with Rattus norvegicus [3] was under 88%; with Rattus norvegicus [5] it was 113%; in the assay with Rattus norvegicus [7] it was 99%. The “serum sterol, percent of control” value in the assay with Rattus norvegicus [4] is on record as under 78%. In addition, the “serum triglycerides, percent of control” value in the assay on Rattus norvegicus [6] came out at 114%.

As for `O=C(O)c1ccc(NCCCCCCc2ccccc2)cc1`, the inhibition in [1] was 17%. In addition, the Diet in the assay with Rattus norvegicus [14] is listed as 52%; in the assay on Rattus norvegicus [15] it was 83%; with Rattus norvegicus [3], 85%; with Rattus norvegicus [5], 46%. Further, in the assay with Rattus norvegicus [9], the “serum sterol, percent of control” value was 86%. The “serum triglycerides, percent of control” value in the assay with Rattus norvegicus [6] was 40%.

In turn, `CCOC(=O)c1ccc(NCCCCc2cccs2)cc1` yielded an inhibition in assay [1] of 56%. Besides, the Diet is 89% in the assay with Rattus norvegicus [12]; 94% in the assay with Rattus norvegicus [8]; 97% with Rattus norvegicus [20]; 96% in the assay with Rattus norvegicus [10]; 99% in the assay on Rattus norvegicus [13]. Further, the “serum sterol, percent of control” value with Rattus norvegicus [9] was found to be 90%.

In the case of `CCOC(=O)c1ccc(NCCc2cccs2)cc1`, the inhibition in assay [1] is 49%. Besides, the Diet in the assay with Rattus norvegicus [21] turned out to be 81%; in the assay with Rattus norvegicus [20], 90%; in the assay with Rattus norvegicus [10], 94%; in the assay with Rattus norvegicus [13], 69%; in the assay on Rattus norvegicus [7] it was 86%. The “serum sterol, percent of control” value in the assay with Rattus norvegicus [4] was found to be 86%.

As for `CCOC(=O)c1ccc(NCCCCCCCCc2ccccc2)cc1`, the inhibition in [1] was under 50%. Also, the Diet with Rattus norvegicus [14] is under 61%; in the assay on Rattus norvegicus [15] it was 88%; in the assay on Rattus norvegicus [3], 96%; in the assay with Rattus norvegicus [5], under 65%. For the same compound, the “serum sterol, percent of control” value with Rattus norvegicus [4] is 98%. Moreover, the “serum triglycerides, percent of control” value in the assay with Rattus norvegicus [6] was under 54%.

Turning to `COc1ccccc1CCCNc1ccc(C(=O)O)cc1`, in [1], the inhibition is 0%. Further, the Diet is 102% in the assay with Rattus norvegicus [8]; 100% with Rattus norvegicus [20]; 87% with Rattus norvegicus [10]; 72% with Rattus norvegicus [13]; 100% with Rattus norvegicus [11]. For the same compound, the “serum sterol, percent of control” value in the assay with Rattus norvegicus [9] was 110%.

Regarding `O=C(O)c1ccc(NCCCCCCCCCCc2ccccc2)cc1`, in assay [1], the inhibition is under 44%. Also, the Diet is under 79% with Rattus norvegicus [14], under 87% in the assay with Rattus norvegicus [15], 89% in the assay with Rattus norvegicus [3] and 88% in the assay with Rattus norvegicus [5]. The “serum sterol, percent of control” value in the assay on Rattus norvegicus [4] is on record as under 87%. Also, the “serum triglycerides, percent of control” value in the assay on Rattus norvegicus [6] amounted to 81%.

One may read the inhibition as the change of the read-out against control, counted positive when it falls.
